Broadly, the IC50 is the concentration that inhibits the measured activity by half. High values mean weaker potency in that assay, low ones greater potency in that assay.

The subject of assay [1] is A2780. In words: Antitumor activity of compound for 96-h exposure in A2780 human ovarian cell line. The class given is functional, cell-based. The settings on record: A2780, 96 h. The essentials: (§1)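 Cells grown as monolayers in DMEM with 10% fetal bovine serum, 2 mM glutamine and 0.5 µg/mL hydrocortisone, in 6% CO2. Seeded at 3000-5000/well and attached overnight. Serial drug dilutions (compound dissolved in 10% DMSO) added to quadruplicate wells, 96 h. Fixed with TCA, stained with SRB, absorbance read at 540 nm. IC50 is the concentration giving 50% of control absorbance. Resistance factor is resistant-subline IC50 divided by parent IC50.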

Assay [2] concerns SK-OV-3. In words: Antitumor activity of compound for 96-h exposure in SKOV-3 human ovarian cell line. The conditions noted are these: SK-OV-3, 96 h. The class given is functional, cell-based. The essentials:
as §1

The subject of assay [3] is CH1. In words: Antitumor activity of compound for 96-h exposure in CH1 human ovarian cell line. The class given is functional, cell-based. The conditions noted are these: CH1, 96 h. The essentials:
as §1

For assay [4], the system named is A2780cisR. Kind of assay: Antitumor activity of compound for 96-h exposure in A2780cisR (acquired resistance to cisplatin) human ovarian cell line. The class given is functional, cell-based. A digest of the protocol:
as §1

Assay [5] can be described thus: Resistance factor was determined using the ratio of resistance of resistant cell line and its parent cell line.
Assay [6] has as its system Mus musculus. Kind of assay: Activity was determined in ip human tumor xenograft (hallow fiber) assays in adult female nude mice. The class given is functional. In general terms: Xenograft models place foreign cells or tissue in a host animal.
Assay [7] relates to Mus musculus. In words: Activity was determined in sc human tumor xenograft (hallow fiber) assays, adult female nude mice. The class given is functional.
The species entered for assay [8] is Mus musculus. In words: Total score was determined, adult female nude mice. The class given is functional.
In assay [9] the test system is OVCAR-3. Kind of assay: In vivo antitumor activity was determined after a dose of 4.5 mg/kg (ip) using hollow fiber assay against OVCAR-3 human ovarian carcinoma cells (ip-implanted fibers). The class given is functional.
The test system of assay [10] is SK-OV-3. In words: Growth inhibitory activity of compound for 6-h exposure in SKOV-3 cell line. The class given is functional, cell-based. The conditions noted are these: Homo sapiens, SK-OV-3, 6 h. A digest of the protocol:
(§2)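 SKOV-3 monolayers treated with serially diluted drug in quadruplicate wells. Drug aspirated after 2, 6 or 24 h and replaced with fresh medium for the rest of a 96-h period. Growth measured by TCA fixation, SRB staining and absorbance at 540 nm. IC50 is the concentration halving mean absorbance relative to untreated controls.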

Assay [11] relates to SK-OV-3. In words: Growth inhibitory activity of compound for 2-h exposure in SKOV-3 cell line. The class given is functional, cell-based. The conditions noted are these: Homo sapiens, SK-OV-3, 2 h. A digest of the protocol: as §2
The subject of assay [12] is SK-OV-3. Kind of assay: Growth inhibitory activity of compound for 24-h exposure in SKOV-3 cell line. The class given is functional, cell-based. The conditions noted are these: Homo sapiens, SK-OV-3, 24 h. A digest of the protocol: as §2
Assay [13] has as its system CH1. In words: In vivo antitumor activity was determined after a dose of 4 mg/kg (ip) using hollow fiber assay with (ip)implanted CH1 cells. The class given is functional, Homo sapiens. The essentials: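 CH1 cells trypsinized, seeded at 1 × 10^7 cells/mL into 2-cm PVDF fibers, heat-sealed and incubated 3 days. Fibers then implanted ip in nude mice. Next day a single 4 mg/kg ip dose given, or vehicle (10% DMSO/90% arachis oil). Fibers retrieved six days later; viable cells measured by MTT absorbance at 540 nm and expressed as % treated/control.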

Assay [14] has as its system SK-OV-3. In words: Growth inhibitory activity of compound for 96-h exposure in SKOV-3 cell line. The conditions noted are these: Homo sapiens, SK-OV-3, 96 h. The class given is functional, cell-based. A digest of the protocol:
as §1

`CN1CCN(c2ccc3[nH]c(-c4ccc5[nH]c(-c6ccc(O)cc6)nc5c4)nc3c2)CC1` [HOECHST 33258]: the IC50 in assay [1] was 12 µM; in assay [2], > 100 µM; in assay [3] it was 26.5 µM; in assay [4], 9.5 µM.

As to `COc1cccc2c1C(=O)c1c(O)c3c(c(O)c1C2=O)C[C@@](O)(C(=O)CO)C[C@@H]3O[C@H]1C[C@H](N)[C@H](O)[C@H](C)O1` [DOXORUBICIN], in [5], the RF stood at 90.

`COc1ccc(-c2nc3cc(-c4ccc5[nH]c(-c6ccc(OC)cc6)nc5c4)ccc3[nH]2)cc1`: the IC50 amounted to 13.5 µM in [1], 16.5 µM in assay [2], 3.8 µM in [3] and 5.1 µM in [4]. This molecule also registered an Ip score in assay [6] of 8. This molecule showed a Subcut score in assay [7] of 0. In assay [8], this molecule showed a Total score of 8.

Consider `Oc1ccc(-c2nc3ccc(-c4ccc5nc(-c6ccc(O)cc6)[nH]c5c4)cc3[nH]2)cc1`, for which the IC50 in assay [1] is 4.3 µM; in assay [2] it was 16 µM; in assay [3] it was 1.05 µM; in [4] it was 2.7 µM. The molecule also registered an Ip score in assay [6] of 10. This molecule also registered a Subcut score in assay [7] of 0. Further, the Total score in assay [8] came to 10.

With `CN(C)CCCOc1ccc(-c2nc3cc(-c4ccc5nc(-c6ccc(OCCCN(C)C)cc6)[nH]c5c4)ccc3[nH]2)cc1`, the IC50 in assay [1] was found to be 0.235 µM; in [10] it was 0.105 µM; in assay [2], 0.375 µM; in assay [11], 0.33 µM; in assay [3] it was 0.24 µM; in assay [12], 0.115 µM. Besides, the results for the IC50 in assay [4] and in assay [14] were 0.115 µM and 0.1 µM, respectively. In assay [6], this molecule had an Ip score of 12. The results for the T/C in assay [9] and in assay [13] were 0.56 and 0.79, respectively. Also, the Subcut score in assay [7] came to 4. For the same molecule, in assay [5], the RF stood at 5.8. Also, the Total score in assay [8] is 16.

These data come from ChEMBL document CHEMBL1134602, “A new class of symmetric bisbenzimidazole-based DNA minor groove-binding agents showing antitumor activity” (J Med Chem, 2001).
